# Data as given in ChEMBL document CHEMBL3044834, “Novel protoporphyrinogen oxidase inhibitors: 3H-pyrazolo[3,4-d][1,2,3]triazin-4-one derivatives” (J Agric Food Chem, 2008).
# Assays:
# Format in all cases: functional
# [1] = system: Brassica rapa subsp. oleifera; assay: Herbicidal activity against Brassica rapa subsp. oleifera assessed as inhibition of fresh weed plant weight at 22.5 g/ha using pre-emergence treatment protocol
# Digitaria sanguinalis [2] = assay: Herbicidal activity against Digitaria sanguinalis (hairy crabgrass) assessed as inhibition of fresh weed plant weight at 93.75 g/ha using post-emergence treatment protocol
# Summary of the method: (§1)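 Test compounds made up as emulsions by dissolving in 100 µL N,N-dimethylformamide, then adding a little Tween 20 and water. For post-emergence, weed seedlings at one leaf and one stem were sprayed at the same rates as the pre-emergence test. Fresh weight was recorded 15 days after treatment and expressed as percent inhibition versus controls. All treatments were run in triplicate.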
# Amaranthus retroflexus [3] = assay: Herbicidal activity against Amaranthus retroflexus assessed as inhibition of fresh weed plant weight at 187.5 g/ha using pre-emergence treatment protocol
# Amaranthus retroflexus [4] = assay: Herbicidal activity against Amaranthus retroflexus assessed as inhibition of fresh weed plant weight at 93.75 g/ha using pre-emergence treatment protocol
# Echinochloa crus-galli [5] = assay: Herbicidal activity against Echinochloa crus-galli (barnyard grass) assessed as inhibition of fresh weed plant weight at 187.5 g/ha using pre-emergence treatment protocol; summary of the method: as §1
# Amaranthus retroflexus [6] = assay: Herbicidal activity against Amaranthus retroflexus assessed as inhibition of fresh weed plant weight at 375 g/ha using post-emergence treatment protocol; summary of the method: as §1
# Digitaria sanguinalis [7] = assay: Herbicidal activity against Digitaria sanguinalis (hairy crabgrass) assessed as inhibition of fresh weed plant weight at 93.75 g/ha using pre-emergence treatment protocol
# Echinochloa crus-galli [8] = assay: Herbicidal activity against Echinochloa crus-galli (barnyard grass) assessed as inhibition of fresh weed plant weight at 1500 g/ha using post-emergence treatment protocol; summary of the method: as §1
# Amaranthus retroflexus [9] = assay: Herbicidal activity against Amaranthus retroflexus assessed as inhibition of fresh weed plant weight at 187.5 g/ha using post-emergence treatment protocol; summary of the method: as §1
# Amaranthus retroflexus [10] = assay: Herbicidal activity against Amaranthus retroflexus assessed as inhibition of fresh weed plant weight at 750 g/ha using post-emergence treatment protocol; summary of the method: as §1
# [11] = system: Brassica rapa subsp. oleifera; assay: Herbicidal activity against Brassica rapa subsp. oleifera assessed as inhibition of fresh weed plant weight at 93.75 g/ha using pre-emergence treatment protocol
# Amaranthus retroflexus [12] = assay: Herbicidal activity against Amaranthus retroflexus assessed as inhibition of fresh weed plant weight at 45 g/ha using pre-emergence treatment protocol
# Digitaria sanguinalis [13] = assay: Herbicidal activity against Digitaria sanguinalis (hairy crabgrass) assessed as inhibition of fresh weed plant weight at 375 g/ha using post-emergence treatment protocol; summary of the method: as §1
# Amaranthus retroflexus [14] = assay: Herbicidal activity against Amaranthus retroflexus assessed as inhibition of fresh weed plant weight at 93.75 g/ha using post-emergence treatment protocol; summary of the method: as §1
# Echinochloa crus-galli [15] = assay: Herbicidal activity against Echinochloa crus-galli (barnyard grass) assessed as inhibition of fresh weed plant weight at 187.5 g/ha using post-emergence treatment protocol; summary of the method: as §1
# Echinochloa crus-galli [16] = assay: Herbicidal activity against Echinochloa crus-galli (barnyard grass) assessed as inhibition of fresh weed plant weight at 750 g/ha using pre-emergence treatment protocol
# Digitaria sanguinalis [17] = assay: Herbicidal activity against Digitaria sanguinalis (hairy crabgrass) assessed as inhibition of fresh weed plant weight at 750 g/ha using post-emergence treatment protocol; summary of the method: as §1
# Amaranthus retroflexus [18] = assay: Herbicidal activity against Amaranthus retroflexus assessed as inhibition of fresh weed plant weight at 750 g/ha using pre-emergence treatment protocol; summary of the method: as §1
# Digitaria sanguinalis [19] = assay: Herbicidal activity against Digitaria sanguinalis (hairy crabgrass) assessed as inhibition of fresh weed plant weight at 1500 g/ha using pre-emergence treatment protocol
# Echinochloa crus-galli [20] = assay: Herbicidal activity against Echinochloa crus-galli (barnyard grass) assessed as inhibition of fresh weed plant weight at 1500 g/ha using pre-emergence treatment protocol
# Echinochloa crus-galli [21] = assay: Herbicidal activity against Echinochloa crus-galli (barnyard grass) assessed as inhibition of fresh weed plant weight at 93.75 g/ha using post-emergence treatment protocol; summary of the method: as §1
# Digitaria sanguinalis [22] = assay: Herbicidal activity against Digitaria sanguinalis (hairy crabgrass) assessed as inhibition of fresh weed plant weight at 22.5 g/ha using pre-emergence treatment protocol
# [23] = system: Brassica rapa subsp. oleifera; assay: Herbicidal activity against Brassica rapa subsp. oleifera assessed as inhibition of fresh weed plant weight at 1500 g/ha using pre-emergence treatment protocol
# [24] = system: Brassica rapa subsp. oleifera; assay: Herbicidal activity against Brassica rapa subsp. oleifera assessed as inhibition of fresh weed plant weight at 93.75 g/ha using post-emergence treatment protocol; summary of the method: as §1
# Echinochloa crus-galli [25] = assay: Herbicidal activity against Echinochloa crus-galli (barnyard grass) assessed as inhibition of fresh weed plant weight at 750 g/ha using post-emergence treatment protocol; summary of the method: as §1
# [26] = system: Brassica rapa subsp. oleifera; assay: Herbicidal activity against Brassica rapa subsp. oleifera assessed as inhibition of fresh weed plant weight at 375 g/ha using pre-emergence treatment protocol
# [27] = system: Brassica rapa subsp. oleifera; assay: Herbicidal activity against Brassica rapa subsp. oleifera assessed as inhibition of fresh weed plant weight at 45 g/ha using pre-emergence treatment protocol
# [28] = system: Brassica rapa subsp. oleifera; assay: Herbicidal activity against Brassica rapa subsp. oleifera assessed as inhibition of fresh weed plant weight at 1500 g/ha using post-emergence treatment protocol; summary of the method: as §1
# Echinochloa crus-galli [29] = assay: Herbicidal activity against Echinochloa crus-galli (barnyard grass) assessed as inhibition of fresh weed plant weight at 22.5 g/ha using pre-emergence treatment protocol; summary of the method: as §1
# Echinochloa crus-galli [30] = assay: Herbicidal activity against Echinochloa crus-galli (barnyard grass) assessed as inhibition of fresh weed plant weight at 375 g/ha using post-emergence treatment protocol; summary of the method: as §1
# [31] = system: Brassica rapa subsp. oleifera; assay: Herbicidal activity against Brassica rapa subsp. oleifera assessed as inhibition of fresh weed plant weight at 750 g/ha using pre-emergence treatment protocol
# [32] = system: Brassica rapa subsp. oleifera; assay: Herbicidal activity against Brassica rapa subsp. oleifera assessed as inhibition of fresh weed plant weight at 187.5 g/ha using post-emergence treatment protocol; summary of the method: as §1
# [33] = system: Brassica rapa subsp. oleifera; assay: Herbicidal activity against Brassica rapa subsp. oleifera assessed as inhibition of fresh weed plant weight at 187.5 g/ha using pre-emergence treatment protocol
# [34] = system: Brassica rapa subsp. oleifera; assay: Herbicidal activity against Brassica rapa subsp. oleifera assessed as inhibition of fresh weed plant weight at 375 g/ha using post-emergence treatment protocol; summary of the method: as §1
# [35] = system: Brassica rapa subsp. oleifera; assay: Herbicidal activity against Brassica rapa subsp. oleifera assessed as inhibition of fresh weed plant weight at 750 g/ha using post-emergence treatment protocol; summary of the method: as §1
# Digitaria sanguinalis [36] = assay: Herbicidal activity against Digitaria sanguinalis (hairy crabgrass) assessed as inhibition of fresh weed plant weight at 45 g/ha using pre-emergence treatment protocol
# Amaranthus retroflexus [37] = assay: Herbicidal activity against Amaranthus retroflexus assessed as inhibition of fresh weed plant weight at 1500 g/ha using post-emergence treatment protocol; summary of the method: as §1
# Digitaria sanguinalis [38] = assay: Herbicidal activity against Digitaria sanguinalis (hairy crabgrass) assessed as inhibition of fresh weed plant weight at 1500 g/ha using post-emergence treatment protocol; summary of the method: as §1
# Echinochloa crus-galli [39] = assay: Herbicidal activity against Echinochloa crus-galli (barnyard grass) assessed as inhibition of fresh weed plant weight at 45 g/ha using pre-emergence treatment protocol
# Amaranthus retroflexus [40] = assay: Herbicidal activity against Amaranthus retroflexus assessed as inhibition of fresh weed plant weight at 375 g/ha using pre-emergence treatment protocol
# Digitaria sanguinalis [41] = assay: Herbicidal activity against Digitaria sanguinalis (hairy crabgrass) assessed as inhibition of fresh weed plant weight at 750 g/ha using pre-emergence treatment protocol
# Echinochloa crus-galli [42] = assay: Herbicidal activity against Echinochloa crus-galli (barnyard grass) assessed as inhibition of fresh weed plant weight at 375 g/ha using pre-emergence treatment protocol; summary of the method: as §1
# Amaranthus retroflexus [43] = assay: Herbicidal activity against Amaranthus retroflexus assessed as inhibition of fresh weed plant weight at 22.5 g/ha using pre-emergence treatment protocol
# Amaranthus retroflexus [44] = assay: Herbicidal activity against Amaranthus retroflexus assessed as inhibition of fresh weed plant weight at 1500 g/ha using pre-emergence treatment protocol
# Digitaria sanguinalis [45] = assay: Herbicidal activity against Digitaria sanguinalis (hairy crabgrass) assessed as inhibition of fresh weed plant weight at 187.5 g/ha using post-emergence treatment protocol; summary of the method: as §1
# Echinochloa crus-galli [46] = assay: Herbicidal activity against Echinochloa crus-galli (barnyard grass) assessed as inhibition of fresh weed plant weight at 93.75 g/ha using pre-emergence treatment protocol
# Digitaria sanguinalis [47] = assay: Herbicidal activity against Digitaria sanguinalis (hairy crabgrass) assessed as inhibition of fresh weed plant weight at 187.5 g/ha using pre-emergence treatment protocol
# Digitaria sanguinalis [48] = assay: Herbicidal activity against Digitaria sanguinalis (hairy crabgrass) assessed as inhibition of fresh weed plant weight at 375 g/ha using pre-emergence treatment protocol
smiles,measurement,setting,value
C#CCN1C(=O)COc2cc(F)c(-n3nnc4c(cnn4CC=C)c3=O)cc21,inhibition at 22.5 g/ha,[1],22.3%
same,inhibition at 93.75 g/ha,Digitaria sanguinalis [2],0%
same,inhibition at 187.5 g/ha,Amaranthus retroflexus [3],100%
same,inhibition at 93.75 g/ha,Amaranthus retroflexus [4],100%
same,inhibition at 187.5 g/ha,Echinochloa crus-galli [5],63.7%
same,inhibition at 375 g/ha,Amaranthus retroflexus [6],83.5%
same,inhibition at 93.75 g/ha,Digitaria sanguinalis [7],44.9%
same,inhibition at 1500 g/ha,Echinochloa crus-galli [8],85.2%
same,inhibition at 187.5 g/ha,Amaranthus retroflexus [9],5.8%
same,inhibition at 750 g/ha,Amaranthus retroflexus [10],100%
same,inhibition at 93.75 g/ha,[11],100%
same,inhibition at 45 g/ha,Amaranthus retroflexus [12],86.2%
same,inhibition at 375 g/ha,Digitaria sanguinalis [13],4.2%
same,inhibition at 93.75 g/ha,Amaranthus retroflexus [14],0%
same,inhibition at 187.5 g/ha,Echinochloa crus-galli [15],27.8%
same,inhibition at 750 g/ha,Echinochloa crus-galli [16],98.9%
same,inhibition at 750 g/ha,Digitaria sanguinalis [17],16.7%
same,inhibition at 750 g/ha,Amaranthus retroflexus [18],100%
same,inhibition at 1500 g/ha,Digitaria sanguinalis [19],100%
same,inhibition at 1500 g/ha,Echinochloa crus-galli [20],100%
same,inhibition at 93.75 g/ha,Echinochloa crus-galli [21],7%
same,inhibition at 22.5 g/ha,Digitaria sanguinalis [22],0%
same,inhibition at 1500 g/ha,[23],100%
same,inhibition at 93.75 g/ha,[24],18.5%
same,inhibition at 750 g/ha,Echinochloa crus-galli [25],51.6%
same,inhibition at 375 g/ha,[26],100%
same,inhibition at 45 g/ha,[27],66.7%
same,inhibition at 1500 g/ha,[28],100%
same,inhibition at 22.5 g/ha,Echinochloa crus-galli [29],25.1%
same,inhibition at 375 g/ha,Echinochloa crus-galli [30],43.5%
same,inhibition at 750 g/ha,[31],100%
same,inhibition at 187.5 g/ha,[32],72.9%
same,inhibition at 187.5 g/ha,[33],100%
same,inhibition at 375 g/ha,[34],100%
same,inhibition at 750 g/ha,[35],100%
same,inhibition at 45 g/ha,Digitaria sanguinalis [36],2.4%
same,inhibition at 1500 g/ha,Amaranthus retroflexus [37],100%
same,inhibition at 1500 g/ha,Digitaria sanguinalis [38],32.1%
same,inhibition at 45 g/ha,Echinochloa crus-galli [39],34%
same,inhibition at 375 g/ha,Amaranthus retroflexus [40],100%
same,inhibition at 750 g/ha,Digitaria sanguinalis [41],100%
same,inhibition at 375 g/ha,Echinochloa crus-galli [42],97.3%
same,inhibition at 22.5 g/ha,Amaranthus retroflexus [43],76.6%
same,inhibition at 1500 g/ha,Amaranthus retroflexus [44],100%
same,inhibition at 187.5 g/ha,Digitaria sanguinalis [45],0%
same,inhibition at 93.75 g/ha,Echinochloa crus-galli [46],53.4%
same,inhibition at 187.5 g/ha,Digitaria sanguinalis [47],77.6%
same,inhibition at 375 g/ha,Digitaria sanguinalis [48],100%
